Our source for the Decrease and IC50 values is ChEMBL document CHEMBL1132993, “Novel benzofuran and benzothiophene biphenyls as inhibitors of protein tyrosine phosphatase 1B with antihyperglycemic properties” (J Med Chem, 2000).

The structures appear in SMILES notation.

Test [1] deals with Mus musculus. The experiment in a line: percentage decrease in plasma glucose in the ob/ob mouse model at 25 mg/Kg/day administered per orally. Type of test: functional. The procedure, abridged: (§1)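 Genetically obese C57 B1/6J ob/ob diabetic mice, four to six per group, dosed orally once daily for 4 days. Plasma glucose is expressed as percent change relative to the vehicle-treated group, with p < 0.05 versus vehicle. Changes that are not significant are generally less than -15%. Ciglitazone served as the reference standard.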

Test [2] has as its system Mus musculus. The experiment in a line: percentage decrease in plasma glucose in the ob/ob mouse model at 100 mg/kg/day administered per orally. Type of test: functional. The settings on record: route oral. The procedure, abridged: as §1
For test [3], the target named is T1, Tyrosine-protein phosphatase non-receptor type 1 (Homo sapiens, UniProt P18031).
T1 sequence (P18031 whole entry): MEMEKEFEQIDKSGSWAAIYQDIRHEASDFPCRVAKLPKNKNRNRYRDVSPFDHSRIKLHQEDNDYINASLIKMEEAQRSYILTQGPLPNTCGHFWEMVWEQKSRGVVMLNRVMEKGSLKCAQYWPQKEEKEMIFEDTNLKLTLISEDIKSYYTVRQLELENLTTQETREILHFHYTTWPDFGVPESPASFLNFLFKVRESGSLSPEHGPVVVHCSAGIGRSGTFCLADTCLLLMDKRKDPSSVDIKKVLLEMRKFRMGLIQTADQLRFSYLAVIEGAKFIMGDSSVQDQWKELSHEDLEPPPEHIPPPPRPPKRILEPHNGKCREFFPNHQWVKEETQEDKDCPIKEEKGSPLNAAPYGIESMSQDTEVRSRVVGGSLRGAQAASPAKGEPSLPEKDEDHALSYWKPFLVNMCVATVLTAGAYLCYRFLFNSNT
Nature of the test: In vitro inhibitory activity against human recombinant protein tyrosine phosphatase 1b (PTP1B). The essentials: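 Recombinant human PTP1B, diluted in pH 7.4 Tris-HCl/EDTA/β-mercaptoethanol buffer, preincubated 10 min at 37 °C with compound in HEPES pH 7.4. Reaction ran 30 min at 37 °C. Released phosphate was read by malachite green-ammonium molybdate at 650 nm, in quadruplicate. IC50 came from four-parameter logistic regression.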

On to `CC(Cc1ccccc1)(Oc1ccc(-c2ccc(-c3c(Cc4ccccc4)oc4ccccc34)cc2)cc1)C(=O)O` (stereo not drawn), for which the Decrease worked out at 30% in the test on Mus musculus [1] and 28% in the test with Mus musculus [2].
Take `Oc1c(I)cc(-c2ccc(-c3c(Cc4ccccc4)sc4ccccc34)cc2)cc1I`: the IC50 in test [3] turned out to be 520 nM.
For the compound `O=C(O)[C@@H](Cc1ccccc1)Oc1ccc(-c2ccc(-c3c(Cc4ccc(F)cc4)sc4ccccc34)cc2)cc1`, in test [3], the IC50 came out at 120 nM.
On to `O=C(O)[C@@H](Cc1ccccc1)Oc1ccc(-c2ccc(-c3c(Cc4nccs4)sc4ccccc34)cc2)cc1`, for which the IC50 in test [3] came to 1160 nM.
As to `O=C(O)c1ccc(COc2ccc(-c3ccc(-c4c(Cc5ccccc5)oc5ccccc45)cc3)cc2)cc1`, the IC50 in test [3] is 360 nM.
With `CCCCc1sc2ccccc2c1-c1ccc(-c2ccc(O[C@@H](C(=O)O)c3ccccc3)cc2)cc1`, the concentration for half-maximal inhibition (IC50) in test [3] came to 110 nM. In addition, the Decrease in the test on Mus musculus [2] is given as 28%.
On to `O=C(O)C(CCN1C(=O)c2ccccc2C1=O)Oc1c(Br)cc(-c2ccc(-c3c(Cc4ccccc4)sc4ccccc34)cc2)cc1Br` (stereo not drawn), for which the IC50 in test [3] was found to be 44 nM.
For the compound `O=C(O)CCNc1cc(-c2ccc(-c3c(Cc4ccccc4)oc4ccccc34)cc2)ccc1OCCc1ccccc1`, the IC50 in test [3] was 140 nM. For the same compound, the Decrease in the test on Mus musculus [1] worked out at 17%.
As to `CCCCc1oc2ccccc2c1Cc1ccc2c(Br)c(OCn3cnnn3)ccc2c1`, in test [3], the IC50 was 700 nM.
Turning to `CCCCc1oc2ccccc2c1Cc1ccc2c(Br)c(OCC(=O)O)ccc2c1`, the IC50 in test [3] stood at 1400 nM.
As for `O=C(O)[C@H](Cc1ccccc1)Oc1ccc(-c2ccc(-c3c(Cc4ccccc4)oc4ncccc34)cc2)cc1`, the IC50 in test [3] turned out to be 590 nM.
On the same count and under the same terms, the figure for `O=C(O)[C@H](CCN1C(=O)c2ccccc2C1=O)Oc1ccc(-c2ccc(-c3c(Cc4ccccc4)oc4ccccc34)cc2)cc1` is 340 nM; for `O=C(O)[C@H](Cc1ccccc1)Oc1ccc(-c2ccc(-c3c(Cc4ccccc4)oc4ccc(F)cc34)cc2)cc1` it is 130 nM.
Turning to `O=C(O)[C@H](CCc1ccccc1)Oc1ccc(-c2ccc(-c3c(Cc4ccccc4)oc4ccccc34)cc2)cc1`, the IC50 in test [3] turned out to be 220 nM.
Turning to `O=C(O)[C@H](Cc1ccccc1)Oc1ccc(-c2ccc(-c3c(Cc4ccccc4)oc4ccccc34)cc2)cc1C1CCCC1`, in test [3], the IC50 amounted to 55 nM.
The same measure, in the same setting: the figure for `Cc1oc(-c2ccc(C(F)(F)F)cc2)nc1-c1cccc(-c2ccc(OC(Cc3ccccc3)C(=O)O)cc2)c1` (stereo not drawn) is 1600 nM.
In the case of `COc1ccc(Cc2sc3ccccc3c2-c2ccc(-c3ccc(O[C@H](Cc4ccccc4)C(=O)O)cc3)cc2)cc1OC`, the half-inhibitory concentration (IC50) in test [3] was found to be 120 nM. In the test on Mus musculus [1], the Decrease was 24%.
Turning to `Oc1ccc(-c2ccc(-c3c(Cc4ccc(O)cc4O)sc4ccccc34)cc2)cc1`, in test [3], the IC50 was determined as 580 nM.
With `CCCCc1oc2ccccc2c1C(=O)c1ccc2c(Br)c(OCn3cnnn3)ccc2c1`, the IC50 in test [3] stood at 1100 nM. In addition, the Decrease in the test on Mus musculus [2] worked out at 25%.
`CCCCc1oc2ccccc2c1Cc1ccc2c(Br)c(OC(Cc3ccccc3)C(=O)O)ccc2c1` (stereo not drawn): the Decrease in the test on Mus musculus [2] is given as 26%.
As to `C[C@@H](Oc1ccc(-c2ccc(-c3c(Cc4ccccc4)oc4ccccc34)cc2)cc1)C(=O)O`, the Decrease is recorded as -1% in the test on Mus musculus [1] and 39% in the test with Mus musculus [2].
Turning to `Cc1oc(-c2ccc(C(F)(F)F)cc2)nc1-c1ccc(-c2ccc(OCn3cnnn3)cc2)cc1`, the IC50 in test [3] came out at 900 nM.
On to `O=C(O)[C@@H](Cc1ccccc1)Oc1ccc(-c2ccc(-c3oc4ccccc4c3Cc3ccccc3)cc2)cc1`, for which the IC50 in test [3] was determined as 350 nM.
As for `Oc1ccc(-c2ccc(-c3c(Cc4ccccc4)oc4ccccc34)cc2)cc1`, in test [3], the IC50 stood at 920 nM.
Still for that read-out and setting: the figure for `O=C(O)COc1ccc(-c2ccc(-c3c(Cc4ccccc4)sc4ccccc34)cc2)cc1-c1ccccc1` is 100 nM.
For `O=C(O)[C@@H](Cc1ccccc1)Oc1ccc(-c2ccc(-c3c(Cc4ccccc4)sc4ccccc34)cc2)cc1`, the Decrease in the test on Mus musculus [2] was 37%.
`CCCCc1sc2ccccc2c1-c1ccc(-c2ccc(O)cc2)cc1`: in test [3], the IC50 worked out at 700 nM.
With `CCCCc1oc2ccccc2c1C(O)c1ccc2cc(O)ccc2c1` (stereo not drawn), the IC50 in test [3] came to 1100 nM.
Turning to `COc1ccc(-c2cc(-c3ccc(-c4c(Cc5ccccc5)sc5ccccc45)cc3)cc(Br)c2OCC(=O)O)c(OC)c1`, the half-inhibitory concentration (IC50) in test [3] amounted to 47 nM.
Take `O=C(c1ccccc1)c1oc2ccccc2c1-c1ccc(-c2ccc(O)cc2)cc1`: in test [3], the IC50 amounted to 740 nM.
On the same count and under the same terms, the figure for `O=C(O)CCCOc1ccc(-c2ccc(-c3c(Cc4ccccc4)sc4ccccc34)cc2)cc1Br` is 170 nM; for `CC(=O)Oc1cc(S(=O)(=O)Oc2ccc(-c3ccc(-c4coc5ccccc45)cc3)cc2)ccc1C(=O)O` it is 1160 nM.
With `CCCCc1oc2ccccc2c1-c1ccc(-c2ccc(OC(Cc3ccccc3)C(=O)O)cc2)cc1` (stereo not drawn), the Decrease with Mus musculus [2] came out at 34%.
For `CCCCc1oc2ccccc2c1Cc1ccc2c(I)c(OC(Cc3ccccc3)C(=O)O)ccc2c1` (stereo not drawn), the 50% inhibitory concentration (IC50) in test [3] worked out at 320 nM.
With `COc1ccc(-c2cc(-c3ccc(-c4c(Cc5ccccc5)sc5ccccc45)cc3)cc(Br)c2OCC(=O)O)cc1`, in the test on Mus musculus [1], the Decrease is reported as 30%.
On to `O=C(O)[C@@H](Cc1ccccc1)Oc1ccc(-c2ccc(-c3c(Cc4ccccc4)oc4ccccc34)cc2)cc1`, for which the Decrease in the test on Mus musculus [2] is on record as 35%.
Consider `O=C(O)COc1ccc(-c2ccc(-c3c(Cc4ccccc4)oc4ccccc34)cc2)cc1C1CCCC1`, for which, in test [3], the IC50 was determined as 170 nM.
Consider `CCCCc1oc2ccccc2c1Cc1ccc(-c2ccc(OCn3cnnn3)cc2)cc1`, for which the IC50 in test [3] is 510 nM.
Take `O=C(O)[C@@H](Cc1ccccc1)Oc1ccc(-c2ccc(-c3c(Cc4ccccc4)sc4ccccc34)cc2)cc1-c1ccc(Cl)cc1`: the IC50 in test [3] is 52 nM.
Take `O=C(O)C(Cc1ccccc1)Oc1ccc(-c2ccc(-c3c(Cc4ccccc4)oc4ccccc34)cc2)cc1` (stereo not drawn): in the test with Mus musculus [2], the Decrease came out at 40%.
In the case of `COc1ccc(-c2cc(-c3ccc(-c4c(Cc5ccccc5)sc5ccccc45)cc3)cc(-c3ccc(OC)cc3)c2OCC(=O)O)cc1`, the Decrease in the test on Mus musculus [1] turned out to be 26%.
Regarding `CCCCc1oc2ccccc2c1C(=O)c1ccc2c(Br)c(OC(Cc3ccccc3)C(=O)O)ccc2c1` (stereo not drawn), in test [3], the IC50 was determined as 1200 nM.
On to `CC[C@H](Oc1c(Br)cc(-c2ccc(-c3c(Cc4ccccc4)oc4ccccc34)cc2)cc1Br)C(=O)O`, for which, in test [3], the IC50 is 130 nM.
As for `COc1cccc(-c2cc(-c3ccc(-c4c(Cc5ccccc5)sc5ccccc45)cc3)ccc2OCC(=O)O)c1OC`, the IC50 in test [3] worked out at 71 nM.
In the case of `Cc1ccc2oc(Cc3ccccc3)c(-c3ccc(-c4ccc(O[C@H](Cc5ccccc5)C(=O)O)cc4)cc3)c2c1`, the IC50 in test [3] stood at 410 nM.
In the case of `CCCCc1oc2ccccc2c1Cc1ccc2c(I)c(O)ccc2c1`, in test [3], the IC50 was found to be 380 nM.
With `Cc1oc(-c2ccc(C(F)(F)F)cc2)nc1-c1ccc(-c2ccc(OC(Cc3ccccc3)C(=O)O)cc2)cc1` (stereo not drawn), the Decrease with Mus musculus [1] is listed as 27%.
On to `O=C(O)c1ccc(S(=O)(=O)Oc2ccc(-c3ccc(-c4c(Cc5ccccc5)oc5ccccc45)cc3)cc2)cc1O`, for which the Decrease in the test with Mus musculus [1] was 18%.
Turning to `CCOc1ccc(-c2cc(-c3ccc(-c4c(Cc5ccccc5)sc5ccccc45)cc3)ccc2OCC(=O)O)cc1`, the IC50 in test [3] turned out to be 52 nM.
With `Oc1ccc(Cc2sc3ccccc3c2-c2ccc(-c3ccc(O)cc3)cc2)cc1`, the IC50 in test [3] worked out at 1080 nM.
Take `O=C(O)COc1c(Br)cc(-c2ccc(-c3c(Cc4ccccc4)sc4ccccc34)cc2)cc1Br`: the IC50 in test [3] came to 100 nM.
Turning to `O=C(O)c1ccc(S(=O)(=O)Oc2ccc(-c3ccc(-c4c(Cc5ccccc5)oc5ccccc45)cc3)cc2C2CCCC2)cc1O`, the concentration for half-maximal inhibition (IC50) in test [3] was 28 nM.
As to `COC(=O)C(CCNC(=O)c1ccccc1C(=O)O)Oc1c(Br)cc(-c2ccc(-c3c(Cc4ccccc4)sc4ccccc34)cc2)cc1Br` (stereo not drawn), the IC50 in test [3] came out at 54 nM.
`CCCCc1oc2ccccc2c1Cc1ccc2cc(O)ccc2c1`: the IC50 in test [3] came to 1300 nM.
On the same count and under the same terms, the figure for `O=C(O)c1ccccc1C(=O)Nc1cc(-c2ccc(-c3c(Cc4ccccc4)oc4ccccc34)cc2)ccc1O` is 160 nM; for `O=C(O)c1ccccc1C(=O)NCCC(Oc1c(Br)cc(-c2ccc(-c3c(Cc4ccccc4)sc4ccccc34)cc2)cc1Br)C(=O)O` (stereo not drawn) it is 180 nM.
With `COc1ccc(Cc2sc3ccccc3c2-c2ccc(-c3ccc(O[C@H](Cc4ccccc4)C(=O)O)cc3)cc2)c(OC)c1`, the Decrease in the test on Mus musculus [1] is 24%.
Consider `COc1ccc(-c2cc(-c3ccc(-c4c(Cc5ccccc5)sc5ccccc45)cc3)ccc2O[C@H](Cc2ccccc2)C(=O)O)cc1`, for which the IC50 in test [3] was determined as 53 nM.
On to `O=C(O)c1ccc(S(=O)(=O)Oc2c(Br)cc(-c3ccc(-c4c(Cc5ccccc5)sc5ccccc45)cc3)cc2Br)cc1O`, for which the Decrease in the test on Mus musculus [2] was found to be 25%.
For the compound `Cc1oc(-c2ccc(C(F)(F)F)cc2)nc1-c1ccc2c(Br)c(OCC(=O)O)ccc2c1`, in test [3], the IC50 stood at 1300 nM.
For the compound `CCCCCCC(Oc1c(Br)cc(-c2ccc(-c3c(Cc4ccccc4)oc4ccccc34)cc2)cc1Br)C(=O)O` (stereo not drawn), the IC50 in test [3] worked out at 23 nM. The Decrease with Mus musculus [1] came to 27%.
As for `O=C(O)[C@@H](Cc1ccccc1)Oc1ccc(-c2ccc(-c3c(Cc4ccc(O)cc4O)sc4ccccc34)cc2)cc1`, the IC50 in test [3] was 120 nM. For the same compound, the Decrease in the test with Mus musculus [1] was 20%.
Turning to `CCCCc1sc2ccccc2c1-c1ccc(-c2ccc(O[C@H](Cc3ccccc3)C(=O)O)cc2)cc1`, the 50% inhibitory concentration (IC50) in test [3] amounted to 170 nM. Moreover, the Decrease with Mus musculus [2] was found to be 27%.
For `O=C(O)CNc1cc(-c2ccc(-c3c(Cc4ccccc4)oc4ccccc34)cc2)ccc1OCCc1ccccc1`, in test [3], the IC50 was determined as 82 nM.
